# Measurements: ChEMBL document CHEMBL1123732, “Flavones. 1. Synthesis and antihypertensive activity of (3-phenylflavonoxy)propanolamines without beta-adrenoceptor antagonism” (J Med Chem, 1987)
# Activity calls are given as the source filed them. The calls are words filed in the database; no cut-off is given here.
# How the values were obtained:
# [1] = tested on: Rattus norvegicus; assay: Percentage of fall in systolic blood pressure (SBP) at the following hours after dosing at 8 mg/kg (po) at 7.5 hr in spontaneously hypertensive rats(SHR); format: functional, Artery
# Procedure, shortened: (§1)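 Male spontaneously hypertensive rats (Wistar-Kyoto strain), unanesthetized, dosed orally; systolic pressure measured by indirect tail cuff. Before each reading, rats warmed at 35-37 °C for 15-20 min to dilate the caudal artery. Five rats per treatment group; result is percentage fall in systolic pressure versus untreated control. Significance tested against control.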
# [2] = tested on: Rattus norvegicus; assay: Evaluated for the percentage inhibition of the depressor response of isoproterenol (0.25 mg/kg, iv) in spontaneously hypertensive rats at 150 mg/kg peroral dose
# [3] = tested on: Rattus norvegicus; assay: […] systolic blood pressure (SBP) for compound-treated group relative to the value for untreated control at 17 mg/kg dose (po) in spontaneously hypertensive rats(SHR); format: functional, Artery; procedure, shortened: as §1
# [4] = tested on: Rattus norvegicus; assay: Percentage of fall in systolic blood pressure (SBP) at the following hours after dosing at 17 mg/kg (po) at 5 hr in spontaneously hypertensive rats(SHR); format: functional, Artery; procedure, shortened: as §1
# [5] = tested on: Rattus norvegicus; assay: Percentage of fall in systolic blood pressure (SBP) at the following hours after dosing at 17 mg/kg (po) at 2 hr in spontaneously hypertensive rats(SHR); NS mmeans not significant; format: functional, organism-based; design: dose 17 mg/kg; settings: Artery; procedure, shortened: as §1
# [6] = tested on: Rattus norvegicus; assay: […] systolic blood pressure (SBP) for compound-treated group relative to the value for untreated control at 8 mg/kg dose (po) in spontaneously hypertensive rats(SHR); format: functional, Artery; procedure, shortened: as §1
# [7] = tested on: Rattus norvegicus; assay: Percentage of fall in systolic blood pressure (SBP) at the following hours after dosing at 8 mg/kg (po) at 2 hr in spontaneously hypertensive rats(SHR); NS means not significant; format: functional, organism-based; design: dose 8 mg/kg; settings: Artery; procedure, shortened: as §1
# [8] = tested on: Rattus norvegicus; assay: Percentage of fall in systolic blood pressure (SBP) at the following hours after dosing at 8 mg/kg (po) at 24 hr in spontaneously hypertensive rats(SHR); format: functional, Artery; procedure, shortened: as §1
# [9] = tested on: Rattus norvegicus; assay: Percentage of fall in systolic blood pressure (SBP) at the following hours after dosing at 17 mg/kg (po) at 24 hr in spontaneously hypertensive rats(SHR); format: functional, Artery; procedure, shortened: as §1
# [10] = tested on: Rattus norvegicus; assay: Percentage of fall in systolic blood pressure (SBP) at the following hours after dosing at 17 mg/kg (po) at 7.5 hr in spontaneously hypertensive rats(SHR); format: functional, Artery; procedure, shortened: as §1
# [11] = tested on: Rattus norvegicus; assay: Percentage of fall in systolic blood pressure (SBP) at the following hours after dosing at 8 mg/kg (po) at 5 hr in spontaneously hypertensive rats(SHR); format: functional, Artery; procedure, shortened: as §1
# [12] = target: Adrenergic receptor beta (Rattus norvegicus, UniProt P18090+P10608+P26255); assay: Evaluated for beta-receptor affinity, determined in rat brain membrane fraction with [3H]- dihydroalprenolol; format: cell membranes
# Procedure, shortened: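 Rat brain with cerebellum removed, homogenized in ice-cold 50 mM Tris-HCl pH 8.0 and spun at 50000g for 15 min, pellet washed once more the same way. Binding used 0.4-0.6 mg protein, 1 nM [3H]dihydroalprenolol, 50 mM Tris pH 8.0, and 5-10 competitor concentrations. IC50 read visually from a semilog plot; Ki from Cheng-Prusoff with KD approximately 1 nM.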
smiles,measurement,setting,value
CCCNCC(O)COc1ccc2c(=O)c(-c3ccccc3)c(-c3ccccc3)oc2c1 (configuration not stated),Decrease in SBP,[1],16%
same,inhibition,[2],inactive
same,SBP,[3],198 mmHg
same,Decrease in SBP,[4],11%
same,Decrease in SBP,[5],inactive
same,SBP,[6],191 mmHg
same,Decrease in SBP,[7],inactive
same,Decrease in SBP,[8],10%
same,Decrease in SBP,[9],14%
same,Decrease in SBP,[10],20%
same,Decrease in SBP,[11],12%
same,Ki,[12],> 0.00005 M
